Reference: ChEMBL document CHEMBL4184291, “Discovery of N-arylpyrroles as agonists of GPR120 for the treatment of type II diabetes” (Bioorg Med Chem Lett, 2018)

Assays:
Cytochrome P450 1A2 = target: T1, Cytochrome P450 1A2 (Homo sapiens, UniProt P05177); test: Inhibition of CYP1A2 (unknown origin); format: ADME
T1 sequence (P05177 whole entry): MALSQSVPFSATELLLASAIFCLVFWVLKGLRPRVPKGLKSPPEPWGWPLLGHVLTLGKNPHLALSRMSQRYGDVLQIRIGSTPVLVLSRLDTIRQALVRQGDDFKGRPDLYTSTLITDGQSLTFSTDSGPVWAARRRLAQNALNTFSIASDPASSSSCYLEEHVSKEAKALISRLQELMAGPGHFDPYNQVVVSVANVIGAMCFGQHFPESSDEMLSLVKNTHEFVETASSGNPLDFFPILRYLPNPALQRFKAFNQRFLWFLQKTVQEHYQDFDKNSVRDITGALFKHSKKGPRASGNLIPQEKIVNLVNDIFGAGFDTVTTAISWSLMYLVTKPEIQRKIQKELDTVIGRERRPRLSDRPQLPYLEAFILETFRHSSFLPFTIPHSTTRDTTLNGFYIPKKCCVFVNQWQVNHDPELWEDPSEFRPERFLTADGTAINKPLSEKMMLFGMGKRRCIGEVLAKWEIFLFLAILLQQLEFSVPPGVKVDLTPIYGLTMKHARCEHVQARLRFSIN

[1] = Half life in human liver microsomes; format: ADME, microsome
[2] = Protein binding in rat plasma; format: ADME, cell-free; settings: read-out: PPB (converted)
Mus musculus [3] = test: Oral bioavailability in mouse at 14.6 mg/kg by LC-MS/MS analysis; format: ADME, organism-based; settings: in vivo
[4] = Half life in dog at 1 mg/kg, iv by LC-MS/MS analysis; format: ADME, organism-based, Canis lupus familiaris; settings: in vivo
[5] = Clearance in dog at 1 mg/kg, iv by LC-MS/MS analysis; format: ADME, organism-based, Canis lupus familiaris; settings: in vivo
Mus musculus [6] = species on record: Mus musculus; test: Selectivity ratio of EC50 for mouse GPR40 to EC50 for recombinant mouse GPR120 expressed in HEK293 cells; format: cell-based
[7] = target: Sodium-dependent noradrenaline transporter (Homo sapiens) (UniProt P23975); test: Displacement of [3H]nisoxetine from recombinant human norepinephrine transporter at 10 uM after 120 mins by scintillation counting method relative to control
Sequence of Sodium-dependent noradrenaline transporter (Homo sapiens) (P23975 whole entry): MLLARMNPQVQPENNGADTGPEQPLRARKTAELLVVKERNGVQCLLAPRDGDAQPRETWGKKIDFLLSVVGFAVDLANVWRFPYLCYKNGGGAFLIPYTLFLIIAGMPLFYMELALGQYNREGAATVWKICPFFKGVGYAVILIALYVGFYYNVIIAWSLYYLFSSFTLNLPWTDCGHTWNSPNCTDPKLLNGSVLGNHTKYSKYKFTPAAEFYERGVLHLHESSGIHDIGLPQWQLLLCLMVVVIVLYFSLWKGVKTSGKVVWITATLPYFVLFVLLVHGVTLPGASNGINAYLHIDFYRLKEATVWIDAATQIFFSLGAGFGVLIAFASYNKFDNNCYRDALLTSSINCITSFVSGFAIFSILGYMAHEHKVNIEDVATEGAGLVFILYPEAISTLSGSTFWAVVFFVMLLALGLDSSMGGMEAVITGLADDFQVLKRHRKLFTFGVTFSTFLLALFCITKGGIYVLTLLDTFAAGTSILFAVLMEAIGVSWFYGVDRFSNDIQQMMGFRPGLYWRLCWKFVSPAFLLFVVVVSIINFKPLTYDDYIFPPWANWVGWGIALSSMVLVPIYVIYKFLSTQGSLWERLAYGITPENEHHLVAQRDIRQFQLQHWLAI

Rattus norvegicus = species on record: Rattus norvegicus; test: Displacement of [35S]TBPS from rat GABA-gated chloride channel at 10 uM after 120 mins by scintillation counting method
Cavia porcellus = test: Cardiotoxicity in guinea pig assessed as decrease in mean arterial blood pressure at 22.4 mg/kg; format: toxicity, organism-based; set-up: scale not given: the % may be the effect or the level left; settings: in vivo
Mus musculus [8] = test: Antidiabetic activity in diet-induced obese C57Bl/6 mouse model assessed as plasma glucose AUC at 10 mg/kg administered 30 mins prior to glucose challenge measured up to 90 mins post dose by ipGTT (reference value: 10113 mg/dL.min); format: functional, organism-based; set-up: time < 1.5 hr, dose 10 mg/kg
How it was run: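 Intraperitoneal glucose tolerance test with 10 mg/kg dosing, run in GPR120 knockout mice and in wild-type mice.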

Mus musculus [9] = test: Antiobesity activity in diet-induced obesity C57Bl6/J mouse model assessed as final glucose level in plasma at 30 mg/kg qd for 15 days measured on day 15 post 6 hrs fasting (reference value: 184 +/- 30 mg/dL); format: functional
Mus musculus [10] = test: Antiobesity activity in diet-induced obesity C57Bl6/J mouse model assessed as final insulin level in plasma at 10 mg/kg bid for 15 days measured on day 15 post 6 hrs fasting (reference value: 7304 +/- 2967 pg/ml); format: functional
Mus musculus [11] = test: Antiobesity activity in diet-induced obesity C57Bl6/J mouse model assessed as change in plasma insulin level at 30 mg/kg qd for 15 days measured on day 15 post 6 hrs fasting; format: functional

INH (Cytochrome P450 1A2): > 10 µM | half-life [1]: 0.85 h | fraction unbound [2]: 0.0017 | F (Mus musculus [3]): 166% | half-life [4]: 4.72 h | clearance [5]: 2.45 mL/min/kg | inhibition [7]: 51% | inhibition (Rattus norvegicus): 66%
Structure (SMILES): O=C(O)CCc1cc(F)c(OCc2c(C(F)(F)F)ccn2-c2ccc(Cl)cc2)c(F)c1
Ratio EC50 (Mus musculus [6]): 18 | Activity (Cavia porcellus): 10% | AUC (Mus musculus [8]): 4920 mg/dL·min | Activity (Mus musculus [9]): 151 mg/dL | Activity (Mus musculus [10]): 6225 pg/mL | Activity (Mus musculus [11]): -3450 pg/mL
